Test [1] deals with T1, Protein deacetylase HDAC6 (Homo sapiens, UniProt Q9UBN7).
T1 sequence (Q9UBN7 whole entry): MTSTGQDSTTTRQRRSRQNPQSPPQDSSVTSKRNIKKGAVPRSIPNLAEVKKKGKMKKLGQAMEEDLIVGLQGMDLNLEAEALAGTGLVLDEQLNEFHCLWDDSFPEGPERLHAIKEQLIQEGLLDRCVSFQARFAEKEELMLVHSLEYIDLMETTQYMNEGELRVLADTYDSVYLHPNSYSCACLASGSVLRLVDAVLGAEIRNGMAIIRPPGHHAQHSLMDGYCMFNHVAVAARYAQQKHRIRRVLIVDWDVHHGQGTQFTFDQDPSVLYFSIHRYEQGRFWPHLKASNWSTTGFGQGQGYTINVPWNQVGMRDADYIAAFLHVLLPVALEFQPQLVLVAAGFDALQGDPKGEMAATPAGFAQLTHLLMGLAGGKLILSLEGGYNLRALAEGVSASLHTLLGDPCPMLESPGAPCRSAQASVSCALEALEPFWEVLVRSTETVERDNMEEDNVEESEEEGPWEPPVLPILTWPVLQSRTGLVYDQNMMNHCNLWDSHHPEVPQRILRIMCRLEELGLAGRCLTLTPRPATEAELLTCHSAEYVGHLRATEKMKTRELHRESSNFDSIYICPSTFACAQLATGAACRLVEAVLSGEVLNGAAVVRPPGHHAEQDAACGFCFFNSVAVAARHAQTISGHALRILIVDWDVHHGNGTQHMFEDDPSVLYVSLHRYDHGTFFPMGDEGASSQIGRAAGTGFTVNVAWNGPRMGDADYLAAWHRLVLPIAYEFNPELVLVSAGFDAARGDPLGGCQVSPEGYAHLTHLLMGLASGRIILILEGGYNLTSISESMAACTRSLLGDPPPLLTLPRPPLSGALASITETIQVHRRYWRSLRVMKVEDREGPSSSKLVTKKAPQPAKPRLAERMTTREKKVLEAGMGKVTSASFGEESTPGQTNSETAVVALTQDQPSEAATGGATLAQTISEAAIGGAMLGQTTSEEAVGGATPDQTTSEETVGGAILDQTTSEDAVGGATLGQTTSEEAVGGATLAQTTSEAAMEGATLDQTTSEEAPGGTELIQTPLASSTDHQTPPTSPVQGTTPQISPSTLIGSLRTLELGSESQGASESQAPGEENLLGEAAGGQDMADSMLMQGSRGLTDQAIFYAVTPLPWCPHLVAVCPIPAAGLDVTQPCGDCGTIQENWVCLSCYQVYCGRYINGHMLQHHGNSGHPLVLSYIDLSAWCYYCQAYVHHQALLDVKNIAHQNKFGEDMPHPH
Put plainly: Inhibition of human recombinant HDAC6. Put shortly: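 Purified recombinant human HDAC-2 or HDAC-6 at known enzyme concentration with tBOC(Ac)-Lys-AMC as substrate. IC50 is the mean of at least three experiments.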

The target of test [2] is T2, Histone deacetylase 8 (Homo sapiens, UniProt Q9BY41).
T2 sequence (Q9BY41 whole entry): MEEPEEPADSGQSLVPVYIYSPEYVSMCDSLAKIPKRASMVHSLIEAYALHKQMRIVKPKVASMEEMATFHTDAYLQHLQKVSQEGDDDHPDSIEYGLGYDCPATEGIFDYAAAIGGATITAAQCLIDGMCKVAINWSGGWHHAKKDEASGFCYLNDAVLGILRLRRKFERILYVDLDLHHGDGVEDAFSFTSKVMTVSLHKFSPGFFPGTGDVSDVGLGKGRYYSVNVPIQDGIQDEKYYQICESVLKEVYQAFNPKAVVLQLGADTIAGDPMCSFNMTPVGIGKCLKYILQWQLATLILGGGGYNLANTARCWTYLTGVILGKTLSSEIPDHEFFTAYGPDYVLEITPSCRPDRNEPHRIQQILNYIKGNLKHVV
Put plainly: Inhibition of human recombinant HDAC8.

The subject of test [3] is A549. Put plainly: Cytotoxicity against human A549 cells assessed as NADH level after 72 hrs by MTS cells. Conditions: A549, 72 h. The class given is functional, cell-based. The procedure, abridged:
(§1)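 Human A549 lung, HL60 leukemia and PC3 prostate cancer lines incubated with compound for 72 h. Viability read by MTS colorimetric assay from remaining NADH; EC50 calculated; mean of at least two experiments.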

Test [4] relates to HL-60. Put plainly: Cytotoxicity against human HL60 cells assessed as NADH level after 72 hrs by MTS cells. The class given is functional, cell-based. The settings on record: HL-60, 72 h. Put shortly: as §1
Test [5] has as its system PC-3. Put plainly: Cytotoxicity against human PC3 cells assessed as NADH level after 72 hrs by MTS cells. It counts as functional, cell-based. The settings on record: PC-3, 72 h. The procedure, abridged: as §1

Regarding `Cn1c(-c2cccc(/C=C/C(=O)NO)c2)nc2ccccc21`, the half-inhibitory concentration (IC50) (usually the midpoint of a concentration-inhibition curve) came out at 79 nM in test [1] and 100 nM in test [2]. Also, the 50% effective concentration (EC50) (in general, the concentration that produces a half-maximal response) in test [3] is 12000 nM; in test [4], 2000 nM; in test [5], 7900 nM.

As to `Cc1c(Cc2ccccc2)nc(-c2cccc(/C=C/C(=O)NO)c2)n1CCc1ccccc1`, the IC50 worked out at 63 nM in test [1] and 16 nM in test [2]. The figures for the EC50 in test [3], in test [4] and in test [5] were 800 nM, 200 nM and 500 nM, respectively.

As to `Cc1c(Cc2ccccc2)nc(-c2cccc(/C=C/C(=O)NO)c2)n1[C@@H]1CCCN(C)C1`, the IC50 came to 63 nM in test [1] and 79 nM in test [2]. In addition, the EC50 in test [3] came to 200 nM; in test [4] it was 20 nM; in test [5], 100 nM.

In the case of `CCN1CCC[C@@H](n2c(Cc3ccccc3)nc(C)c2-c2cccc(/C=C/C(=O)NO)c2)C1`, the figures for the 50% inhibitory concentration (IC50) in test [1] and in test [2] were 500 nM and 100 nM, respectively.

Regarding `O=C(/C=C/c1cccc(-c2nc3ccccc3n2Cc2ccccc2)c1)NO`, the IC50 was 63 nM in test [1] and 40 nM in test [2]. The results for the concentration giving a half-maximal response (EC50) in test [3], in test [4] and in test [5] were 6300 nM, 5000 nM and 1200 nM, respectively.

`O=C(/C=C/c1cccc(-c2nc3ccccc3n2[C@H]2CCCNC2)c1)NO`: the IC50 in test [1] is 25 nM; in test [2], 120 nM. Also, the EC50 in test [3] came out at 2500 nM; in test [4], 300 nM; in test [5], 600 nM.

Consider `O=C(/C=C/c1cccc(-c2nc3ccccc3n2CCN2CCCCC2)c1)NO`, for which the IC50 in test [1] is 40 nM; in test [2] it was 100 nM. Further, the results for the EC50 in test [3], in test [4] and in test [5] were 1200 nM, 300 nM and 600 nM, respectively.

As for `CCN1CCC[C@@H](n2c(-c3cccc(/C=C/C(=O)NO)c3)nc(-c3ccccc3)c2C)C1`, the figures for the concentration for half-maximal inhibition (IC50) in test [1] and in test [2] were 100 nM and 31 nM, respectively. Further, the EC50 in test [3] worked out at 300 nM; in test [4], 30 nM; in test [5] it was 50 nM.

As for `CCN1CCC[C@@H](n2c(C)nc(C)c2-c2cccc(/C=C/C(=O)NO)c2)C1`, the IC50 in test [1] stood at 400 nM.

Turning to `Cc1nc(-c2cccc(/C=C/C(=O)NO)c2)n(CCN2CCOCC2)c1C`, the half-inhibitory concentration (IC50) came out at 160 nM in test [1] and 200 nM in test [2]. Moreover, the values for the concentration for a half-maximal effect (EC50) in test [3], in test [4] and in test [5] were more than 50000 nM, 1600 nM and 5000 nM, respectively.

As for `CCN1CCCC(n2c(-c3cccc(/C=C/C(=O)NO)c3)nc3ccccc32)C1` (racemic), the half-inhibitory concentration (IC50) was determined as 79 nM in test [1] and 120 nM in test [2]. The EC50 in test [3] came out at 500 nM; in test [4], 60 nM; in test [5] it was 100 nM.

For the compound `Cc1c(-c2ccccc2)nc(-c2cccc(/C=C/C(=O)NO)c2)n1[C@@H]1CCCN(C(C)C)C1`, the values for the IC50 in test [1] and in test [2] were 79 nM and 31 nM, respectively. Moreover, the concentration for a half-maximal effect (EC50) amounted to 500 nM in test [3], 40 nM in test [4] and 100 nM in test [5].

`O=C(/C=C/c1cccc(-c2nc3ccccc3n2C2CCCCC2)c1)NO`: the half-maximal inhibitory concentration (IC50) amounted to 25 nM in test [1] and 50 nM in test [2]. For the same compound, the EC50 in test [3] is 3100 nM; in test [4] it was 500 nM; in test [5], 1600 nM.

Regarding `CN1CCC[C@H](n2c(-c3cccc(/C=C/C(=O)NO)c3)nc3ccccc32)C1`, the IC50 was 50 nM in test [1] and 160 nM in test [2]. In addition, the EC50 in test [3] came to 1200 nM; in test [4], 160 nM; in test [5] it was 300 nM.

In the case of `CCN1CCC[C@@H](n2c(-c3cccc(/C=C/C(=O)NO)c3)nc(Cc3ccccc3)c2C)C1`, the IC50 in test [1] was 100 nM; in test [2] it was 50 nM. Besides, the values for the EC50 in test [3], in test [4] and in test [5] were 100 nM, 30 nM and 40 nM, respectively.

Consider `O=C(/C=C/c1cccc(-c2nc3ccccc3n2[C@@H]2CCCNC2)c1)NO`, for which the IC50 in test [1] was 79 nM; in test [2] it was 120 nM. The EC50 in test [3] was determined as 1000 nM; in test [4], 100 nM; in test [5], 100 nM.

As to `O=C(/C=C/c1cccc(-c2nc3ccccc3n2CCN2CCCC2)c1)NO`, the IC50 in test [2] was 63 nM. In addition, the EC50 in test [3] came to 3100 nM; in test [4], 500 nM; in test [5], 600 nM.

With `Cc1c(-c2ccccc2)nc(-c2cccc(/C=C/C(=O)NO)c2)n1CCN1CCOCC1`, the IC50 in test [1] turned out to be 63 nM; in test [2], 79 nM. Moreover, the EC50 in test [3] amounted to 6300 nM; in test [4], 300 nM; in test [5], 1000 nM.

Consider `CCN1CCC[C@@H](n2c(-c3ccccc3)nc(C)c2-c2cccc(/C=C/C(=O)NO)c2)C1`, for which the concentration for half-maximal inhibition (IC50) came out at 630 nM in test [1] and 400 nM in test [2].

With `CCN1CCC[C@H](n2c(-c3cccc(/C=C/C(=O)NO)c3)nc3ccccc32)C1`, the IC50 in test [1] came to 79 nM; in test [2], 160 nM. Moreover, the results for the EC50 in test [3], in test [4] and in test [5] were 600 nM, 80 nM and 200 nM, respectively.

With `O=C(/C=C/c1cccc(-c2nc3ccccc3n2CCc2ccccc2)c1)NO`, the IC50 in test [1] came out at 31 nM; in test [2], 25 nM. Besides, the EC50 in test [3] was 2500 nM; in test [4], 300 nM; in test [5] it was 400 nM.

Consider `Cc1nc(-c2ccccc2)n(CCc2ccccc2)c1-c1cccc(/C=C/C(=O)NO)c1`, for which the IC50 in test [1] is 79 nM; in test [2], 50 nM.

`Cc1c(-c2ccccc2)nc(-c2cccc(/C=C/C(=O)NO)c2)n1CCc1ccccc1`: the IC50 was determined as 63 nM in test [1] and 20 nM in test [2]. Besides, the figures for the EC50 in test [3], in test [4] and in test [5] were 800 nM, 200 nM and 300 nM, respectively.

Turning to `Cc1nc(-c2cccc(/C=C/C(=O)NO)c2)n(CCc2ccccc2)c1-c1ccccc1`, the half-maximal inhibitory concentration (IC50) was found to be 79 nM in test [1] and 25 nM in test [2]. The EC50 was found to be 1000 nM in test [3], 300 nM in test [4] and 500 nM in test [5].

Take `O=C(/C=C/c1cccc(-c2nc3ccccc3n2CCN2CCOCC2)c1)NO`: the IC50 turned out to be 160 nM in test [1] and 400 nM in test [2]. Further, the EC50 in test [3] amounted to 25000 nM; in test [4] it was 1200 nM; in test [5], 5000 nM.

For the compound `Cc1nc(-c2cccc(/C=C/C(=O)NO)c2)n([C@@H]2CCCN(C(C)C)C2)c1-c1ccccc1`, the half-maximal inhibitory concentration (IC50) in test [1] stood at 100 nM; in test [2], 40 nM. Further, the EC50 in test [3] came out at 400 nM; in test [4] it was 30 nM; in test [5], 200 nM.

For the compound `CCN1CCC[C@@H](n2c(-c3cccc(/C=C/C(=O)NO)c3)nc3ccccc32)C1`, the IC50 was found to be 79 nM in test [1] and 120 nM in test [2]. Besides, the EC50 in test [3] was 200 nM; in test [4], 30 nM; in test [5], 50 nM.

On to `Cc1nc(C)n(CCc2ccccc2)c1-c1cccc(/C=C/C(=O)NO)c1`, for which the IC50 in test [1] was determined as 120 nM; in test [2], 100 nM.

Consider `O=C(/C=C/c1cccc(-c2nc3ccccc3n2-c2ccccc2)c1)NO`, for which, in test [2], the IC50 stood at 50 nM. The concentration giving a half-maximal response (EC50) in test [3] was determined as 16000 nM; in test [4], 1600 nM; in test [5] it was 4000 nM.

Regarding `Cc1nc(Cc2ccccc2)n(CCc2ccccc2)c1-c1cccc(/C=C/C(=O)NO)c1`, the IC50 in test [1] and in test [2] was 63 nM in each case.

These data come from ChEMBL document CHEMBL1158589, “Benzimidazole and imidazole inhibitors of histone deacetylases: Synthesis and biological activity” (Bioorg Med Chem Lett, 2010).
